Rows were chosen to be rich in hits. Some 2.3% of all compounds tested hit in one or more screens of this group.
FN deposit inh = fibronectin deposition inhibition. AH1F fibroblasts, Alexa488-fibronectin deposition fluorescence, overnight. inhibition, % at 12.6 µM. hit rate 0.086% among 350,000;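 active = mean inhibition across replicates of 30% or more, regardless of how many single replicates reach that level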;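 note: positive control wells lacked labelled fibronectin entirely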
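Material: AH1F fibroblasts assembling fluorescent fibronectin matrix; amount: 10000 AH1F cells/well; medium: DMEM, 2% serum; reagent: Alexa488-fibronectin, 24 nM final in well; dosing: single compound dose, delivered by pin transfer; incubation: 1 h adhesion, overnight exposure; detection: fluorescence after three HBSS washes, excitation 485 nm, emission 525 nm; measure: fibronectin deposition inhibition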
LGR2 inh = inhibitors of bursicon-induced Drosophila LGR2 receptor cAMP signaling | hit rate 0.35% among 380,000 | inhibition, % at 9.99 µM | HEK293 LGR2, CRE-luciferase, bursicon-stimulated, 4 h;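 active = drop in luminescence signal, shown as inhibition above about 50% in the replicate tests, limit read from the data, passing the limit was not always enough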;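 note: agonist challenge used bursicon conditioned medium at about half maximal strength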
TROY NFkB inh = TROY signaling inhibition; Q293 LMP1-TROYcd NF-kB luciferase reporter, 4 h; inhibition, % at 10 µM; hit rate 0.98% among 360,000; AID 1347056;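 active = compounds whose plate-normalised and pattern-corrected inhibition of the luciferase reporter signal at the single screening dose is 50% or more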
Xi reactivation = X-chromosome reactivation activator; XiGFP mouse fibroblasts, % GFP-positive cells imaging, 3 d; cells co-treated with 5-aza-dC sensitizer; scaled so ellipticine positive control = 100%; activation, % at 7.58 µM; hit rate 0.055% among 360,000;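 active = mean normalized replicate activation at least 10% and every replicate at or above 10%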;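 note: 0% = median of on-plate neutral control wells and 100% = ellipticine 6 µM median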
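System: 68-5-11 XiGFP fibroblast line | Buffer or medium: DMEM containing 5-aza-dC | Compound: Single point | Times: Compounds 3 days, fix/stain 15 min at room temperature | Benchmarks: Positive control ellipticine, 6 µM final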
TWEAK-Fn14 inh = TWEAK-Fn14 signaling inhibition | TWEAK-stimulated Fn14 reporter cells, luciferase luminescence, 8 h | AID 1159606 | hit rate 2% among 360,000 | inhibition, % at 10 µM; in the data active = inhibition above about 50%
EWS-Fli block = blocks EWS/Fli oncoprotein-driven transcription | A673 NR0B1-luciferase reporter, viability-normalised | inhibition, % at 12.6 µM | hit rate 0.67% among 350,000 | AID 651661;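 active = mean inhibition of at least 50% after viability correction, with every replicate also passing that limit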;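 note: firefly luciferase signal divided by Alamar Blue viability fluorescence both relative to DMSO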
Numbers without * were called inactive; ? = inconclusive; nt = no result shown.

SMILES | FN deposit inh | LGR2 inh | TROY NFkB inh | Xi reactivation | TWEAK-Fn14 inh | EWS-Fli block
O=C(CCl)N1c2ccccc2OCC1c1ccccc1 (stereo unspecified) | 4 | -13 | -8 | 0 | -21 | 0
CC(/C=C1\SC(=S)N(NC(=O)c2ccc(C)cc2)C1=O)=C\c1ccccc1 | nt | nt | -18 | nt | -2 | nt
C[C@@H]1CN([C@@H](C)CO)C(=O)c2cc(NC(=O)C3CCCCC3)ccc2O[C@@H](C)CCCCO[C@@H]1CN(C)C(=O)Cc1ccccc1 | nt | -4 | nt | 0 | nt | -9
COc1ccc(NC(=O)c2ccc(Cl)c(S(=O)(=O)N3CCc4ccccc4C3)c2)cn1 | -12 | 35 | 53* | nt | 86* | nt
Cc1nn2c(N)c(C#N)cnc2c1-c1ccc(Cl)cc1 | nt | nt | 8 | nt | -3 | nt
CC(C)C(=O)Nc1nc(-c2ccc(S(=O)(=O)N3CCOCC3)cc2)cs1 | 6 | -6 | 3 | 0 | -1 | 6
Cc1nc2c(-c3ccc(F)cc3)cnn2c(N)c1-c1ccccc1 | 6 | 64* | 94* | 0 | 104* | 32
COCC(C)n1c(C)cc(C(=O)COC(=O)c2cc(=O)[nH]c3ccccc23)c1C (stereo unspecified) | -5 | 3 | 83* | 2 | 88* | 41
O=C(NCC(c1cccnc1)N1CCN(c2ccccc2F)CC1)C1CCCCC1 (stereo unspecified) | nt | nt | nt | nt | 85* | nt
CN(C)CC#Cc1ccc([C@@H]2[C@@H](CO)N3CCCCN(C(=O)C4CCCC4)C[C@@H]23)cc1 | nt | nt | nt | nt | nt | -1
O=C(c1ccco1)N1CCN(S(=O)(=O)c2c(Cl)cccc2Cl)CC1 | -3 | 12 | -11 | 0 | 92* | 4
O=C(Nc1ccc2nc3n(c(=O)c2c1)CCCCC3)c1ccccc1[N+](=O)[O-] | 0 | -23 | 10 | 0 | -12 | nt
CSc1ccccc1CNc1nc(NCC2CC2)nc2ccsc12 | nt | 32 | 52* | 0 | 29 | 31
N#Cc1cccc(-c2ccc([C@@H]3[C@H]4CN(C(=O)Nc5cccc(F)c5)CCCCN4[C@H]3CO)cc2)c1 | nt | 6 | nt | 0 | nt | 2
Cc1noc(C)c1NC(=O)N(C)C[C@@H]1Oc2ccc(NS(=O)(=O)c3cn(C)cn3)cc2C(=O)N([C@H](C)CO)C[C@H]1C | nt | -1 | nt | 0 | nt | -5
O=C(c1ccc(Cl)cc1)c1cnc(-c2ccc(Cl)cc2)s1 | 7 | nt | -53 | nt | -14 | nt
Cc1ccc(S(=O)(=O)N(C)C[C@H]2OCCCC[C@H](C)Oc3ccc(NC(=O)NC(C)C)cc3C(=O)N([C@@H](C)CO)C[C@@H]2C)cc1 | 13 | 14 | nt | 0 | nt | -7
CN(C)c1nc2c(N)ncnc2n1C1OC(CO)C(O)C1O (stereo unspecified) | -5 | 23 | 12 | 0 | 4 | 5
O=C(C[C@H]1CC[C@@H]2[C@H](COC[C@H](O)CN2C(=O)Nc2ccc(Cl)cc2)O1)NCCc1ccncc1 | -3 | -12 | nt | 0 | nt | -58
O=C(c1cc(-c2ccc3c(c2)OCO3)on1)N1CCN(c2ccccc2)CC1 | 5 | -70 | 65* | nt | 22 | nt
Oc1[nH]c2c(Cl)cc(Cl)cc2c1N=NC(=S)NCC1CCCO1 (stereo unspecified) | -7 | 11 | 47 | nt | 103* | nt
COc1ccc(C(=O)c2sc3nc(C)cc(-c4cccs4)c3c2N)cc1 | -4 | -2 | 16 | ? | 13 | 13
Cc1ccccc1S(=O)(=O)N1[C@@H]2CNC[C@H]1C2c1ccc(-c2ccncc2)cc1 (stereo partly specified) | -24 | 16 | nt | 0 | nt | 8
O=C(Cn1c2ccccc2c(=O)c2ccccc21)N/N=C/c1ccc(N2CCCC2)c([N+](=O)[O-])c1 | nt | -8 | 35 | 0 | 65* | nt
O=C(Nc1cccc(O)c1)c1noc2c1CCc1ccccc1-2 | nt | nt | 46 | nt | 72* | nt
N#C/C(=C\c1ccc(O)cc1)c1nc2ccccc2o1 | 10 | -69 | 26 | 0 | -8 | -32

Bioassay records as filed in PubChem.
